Experimental data as given in ChEMBL document CHEMBL4819034, “Tricyclic-Carbocyclic RORγt Inverse Agonists-Discovery of BMS-986313” (J Med Chem, 2021).

Key:
[1] = Metabolic stability in human liver microsomes assessed as parent compound remaining; assay type: ADME, Microsome
Method in brief: (§1)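 Test compound at 0.5 μM initial concentration incubated with human, mouse or rat liver microsomes (protein 1 mg/mL). Metabolic stability reported as percent of parent compound remaining after incubation.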

[2] = Metabolic stability in mouse liver microsomes assessed as parent compound remaining; assay type: ADME, Microsome; method in brief: as §1
[3] = Metabolic stability in rat liver microsomes assessed as parent compound remaining; assay type: ADME, Microsome; method in brief: as §1
[4] = Half life in human liver microsomes; assay type: ADME, Microsome
Method in brief: (§2)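 Liver microsome half-life (min) measured in human, mouse, rat, dog and cyno liver microsomes.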

[5] = Half life in mouse liver microsomes; assay type: ADME, Microsome; method in brief: as §2
[6] = Half life in dog liver microsomes; assay type: ADME, Canis lupus familiaris, Microsome; method in brief: as §2
[7] = Half life in cynomolgus monkey liver microsomes; assay type: ADME, Macaca fascicularis, Microsome; method in brief: as §2
[8] = target: T1, Nuclear receptor ROR-alpha (Homo sapiens, UniProt P35398); experiment: Inverse agonist activity at Gal4-fused RORalpha (unknown origin)
T1 sequence (P35398 whole entry): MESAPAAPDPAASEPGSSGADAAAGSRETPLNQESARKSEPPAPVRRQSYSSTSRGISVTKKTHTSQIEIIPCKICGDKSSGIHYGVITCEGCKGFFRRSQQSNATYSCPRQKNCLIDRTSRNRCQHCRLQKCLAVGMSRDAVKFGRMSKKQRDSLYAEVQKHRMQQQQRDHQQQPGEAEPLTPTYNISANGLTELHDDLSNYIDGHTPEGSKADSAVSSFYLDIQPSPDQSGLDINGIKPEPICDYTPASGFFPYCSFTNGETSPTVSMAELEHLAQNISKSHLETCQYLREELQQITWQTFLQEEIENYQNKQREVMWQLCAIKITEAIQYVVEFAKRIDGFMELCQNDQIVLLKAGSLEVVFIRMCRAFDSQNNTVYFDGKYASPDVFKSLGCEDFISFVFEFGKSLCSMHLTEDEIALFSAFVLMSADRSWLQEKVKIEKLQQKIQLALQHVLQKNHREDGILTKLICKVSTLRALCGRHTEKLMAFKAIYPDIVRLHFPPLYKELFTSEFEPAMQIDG

[9] = target: Voltage-gated inwardly rectifying potassium channel KCNH2 (Homo sapiens, UniProt Q12809); experiment: Inhibition of human ERG by patch-clamp assay
[10] = Protein binding in human assessed as unbound fraction; assay type: ADME
[11] = Protein binding in mouse assessed as unbound fraction; assay type: ADME
Cytochrome P450 2D6 = Cytochrome P450 2D6 (Homo sapiens, UniProt P10635); experiment: Inhibition of CYP2D6 (unknown origin); assay type: ADME
Cytochrome P450 3A4 = Cytochrome P450 3A4 (Homo sapiens, UniProt P08684); experiment: Inhibition of CYP3A4 (unknown origin); assay type: ADME
Cytochrome P450 2C19 = Cytochrome P450 2C19 (Homo sapiens, UniProt P33261); experiment: Inhibition of CYP2C19 (unknown origin); assay type: ADME
[12] = Clearance in mouse at 2 mg/kg, iv; assay type: ADME, organism-based; conditions: in vivo
Method in brief: (§3)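 Single-dose PK, IV and PO. Doses: mouse and rat 2 mg/kg IV / 4 mg/kg PO; dog and cyno 1 mg/kg IV, with 1 or 2 mg/kg PO.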

[13] = Cmax in mouse at 4 mg/kg, po; assay type: ADME, organism-based; design: route oral, dose 4 mg/kg; conditions: in vivo; method in brief: as §3
[14] = AUC (0 to 24 hrs) in rat at 4 mg/kg, po; assay type: ADME, organism-based; design: time < 24 hr, route oral, dose 4 mg/kg; conditions: in vivo
[15] = Oral bioavailability in rat at 4 mg/kg; assay type: ADME, organism-based; conditions: in vivo; method in brief: as §3
[16] = Clearance in dog at 1 mg/kg, iv; assay type: ADME, organism-based, Canis lupus familiaris; conditions: in vivo; method in brief: as §3
[17] = Clearance in cynomolgus monkey at 1 mg/kg, iv; assay type: ADME, organism-based, Macaca fascicularis; conditions: in vivo; method in brief: as §3
[18] = Cmax in cynomolgus monkey at 2 mg/kg, po; assay type: ADME, organism-based, Macaca fascicularis; design: route oral, dose 2 mg/kg; conditions: in vivo; method in brief: as §3
[19] = Oral bioavailability in cynomolgus monkey at 2 mg/kg; assay type: ADME, organism-based, Macaca fascicularis; conditions: in vivo; method in brief: as §3
Mus musculus [20] = experiment: Protection against imiquimod-induced C57BL/6 mouse model of psoriasis assessed as inhibition of skin thickening at 5 mg/kg, po BID for 7 days and measured every day for 8 days relative to control; assay type: functional; conditions: C57BL/6, po, 168 h, time 7 day
Mus musculus [21] = experiment: Protection against imiquimod-induced C57BL/6 mouse model of psoriasis assessed as reduction in IL-17A mRNA levels at 10 mg/kg, po BID for 7 days by RT-PCR analysis relative to control; assay type: functional; design: scale not given: the % may be the effect or the level left; conditions: time 7 day
Mus musculus [22] = experiment: Protection against imiquimod-induced C57BL/6 mouse model of psoriasis assessed as reduction in IL-17A mRNA levels at 20 mg/kg, po BID for 7 days by RT-PCR analysis relative to control; assay type: functional; design: scale not given: the % may be the effect or the level left; conditions: time 7 day
Mus musculus [23] = experiment: Protection against imiquimod-induced C57BL/6 mouse model of psoriasis assessed as reduction in IL-17F mRNA levels at 10 mg/kg, po BID for 7 days by RT-PCR analysis relative to control; assay type: functional; design: scale not given: the % may be the effect or the level left; conditions: time 7 day
Mus musculus [24] = experiment: Protection against imiquimod-induced C57BL/6 mouse model of psoriasis assessed as reduction in IL-17F mRNA levels at 20 mg/kg, po BID for 7 days by RT-PCR analysis relative to control; assay type: functional; design: scale not given: the % may be the effect or the level left; conditions: time 7 day
Mus musculus [25] = experiment: Protection against recombinant human IL23-induced acanthosis C57BL/6 mouse model assessed as inhibition of ear thickening at 6 mg/kg, po BID for 10 days and measured every other day relative to control; assay type: functional; conditions: C57BL/6, po, 240 h, time 10 day
Method in brief: (§4)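 IL-23 ear-injection acanthosis model in C57BL/6 mice with BID oral dosing. Ear thickness % change was recorded every other day, before each next injection, from a day 0 baseline. Inhibition of ear thickening was calculated against the placebo arm from the area under the curve over the study duration.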

Mus musculus [26] = experiment: Protection against recombinant human IL23-induced acanthosis C57BL/6 mouse model assessed as inhibition of ear thickening at 15 mg/kg, po BID for 10 days and measured every other day relative to control; assay type: functional; conditions: C57BL/6, po, 240 h, time 10 day; method in brief: as §4
Mus musculus [27] = experiment: Protection against recombinant human IL23-induced acanthosis C57BL/6 mouse model assessed as change in ear thickness score at 15 mg/kg, po BID for 10 days and measured every other day relative to control; assay type: functional; conditions: time 10 day
Method in brief: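 IL-23 was injected into the ear of C57BL/6 mice to induce dermal inflammation and epidermal hyperplasia. Ear thickness was measured at baseline on day 0, then as % change every other day before each next ear injection. Oral dosing was BID.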

Mus musculus [28] = experiment: Protection against recombinant human IL23-induced acanthosis C57BL/6 mouse model assessed as reduction in IL-17A mRNA levels at 3 mg/kg, po BID BID for 10 days by qRT-PCR analysis relative to control; assay type: functional; design: scale not given: the % may be the effect or the level left; conditions: time 10 day
Method in brief: (§5)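 In the IL-23 ear-injection model in C57BL/6 mice with BID oral dosing, ear tissue was collected from all animals at study end on day 10. IL-17A and IL-17F mRNA expression was quantified by qPCR and compared with the placebo arm.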

Mus musculus [29] = experiment: Protection against recombinant human IL23-induced acanthosis C57BL/6 mouse model assessed as reduction in IL-17A mRNA levels at 15 mg/kg, po BID BID for 10 days by qRT-PCR analysis relative to control; assay type: functional; design: scale not given: the % may be the effect or the level left; conditions: time 10 day; method in brief: as §5

Cytochrome P450 3A4, sequence (P08684 whole entry): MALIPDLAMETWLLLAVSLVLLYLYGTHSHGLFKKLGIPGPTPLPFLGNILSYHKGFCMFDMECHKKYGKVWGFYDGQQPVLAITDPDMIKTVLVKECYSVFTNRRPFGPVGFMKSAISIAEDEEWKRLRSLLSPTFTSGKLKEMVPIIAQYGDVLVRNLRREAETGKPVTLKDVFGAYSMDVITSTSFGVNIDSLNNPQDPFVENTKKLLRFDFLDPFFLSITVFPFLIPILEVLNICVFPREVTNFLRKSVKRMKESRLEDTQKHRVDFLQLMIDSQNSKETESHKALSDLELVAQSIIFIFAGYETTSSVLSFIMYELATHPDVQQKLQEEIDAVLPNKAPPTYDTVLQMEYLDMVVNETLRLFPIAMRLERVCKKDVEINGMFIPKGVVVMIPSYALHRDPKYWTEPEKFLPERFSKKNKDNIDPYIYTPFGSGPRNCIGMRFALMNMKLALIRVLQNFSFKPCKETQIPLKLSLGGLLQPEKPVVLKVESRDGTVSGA
Cytochrome P450 2C19, sequence (P33261 whole entry): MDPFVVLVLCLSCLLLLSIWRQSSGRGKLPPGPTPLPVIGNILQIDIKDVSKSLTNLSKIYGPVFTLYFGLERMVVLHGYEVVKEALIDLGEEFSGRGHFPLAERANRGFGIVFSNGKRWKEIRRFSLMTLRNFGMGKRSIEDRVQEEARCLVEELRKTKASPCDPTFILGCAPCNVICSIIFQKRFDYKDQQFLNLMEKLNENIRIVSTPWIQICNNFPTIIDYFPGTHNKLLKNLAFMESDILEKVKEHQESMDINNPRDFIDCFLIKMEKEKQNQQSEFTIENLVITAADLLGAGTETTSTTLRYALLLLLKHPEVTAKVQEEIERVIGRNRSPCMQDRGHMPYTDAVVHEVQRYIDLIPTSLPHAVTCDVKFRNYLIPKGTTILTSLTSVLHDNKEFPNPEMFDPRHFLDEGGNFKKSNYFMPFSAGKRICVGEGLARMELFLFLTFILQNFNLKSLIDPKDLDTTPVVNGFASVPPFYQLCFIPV
Voltage-gated inwardly rectifying potassium channel KCNH2, sequence (Q12809 whole entry): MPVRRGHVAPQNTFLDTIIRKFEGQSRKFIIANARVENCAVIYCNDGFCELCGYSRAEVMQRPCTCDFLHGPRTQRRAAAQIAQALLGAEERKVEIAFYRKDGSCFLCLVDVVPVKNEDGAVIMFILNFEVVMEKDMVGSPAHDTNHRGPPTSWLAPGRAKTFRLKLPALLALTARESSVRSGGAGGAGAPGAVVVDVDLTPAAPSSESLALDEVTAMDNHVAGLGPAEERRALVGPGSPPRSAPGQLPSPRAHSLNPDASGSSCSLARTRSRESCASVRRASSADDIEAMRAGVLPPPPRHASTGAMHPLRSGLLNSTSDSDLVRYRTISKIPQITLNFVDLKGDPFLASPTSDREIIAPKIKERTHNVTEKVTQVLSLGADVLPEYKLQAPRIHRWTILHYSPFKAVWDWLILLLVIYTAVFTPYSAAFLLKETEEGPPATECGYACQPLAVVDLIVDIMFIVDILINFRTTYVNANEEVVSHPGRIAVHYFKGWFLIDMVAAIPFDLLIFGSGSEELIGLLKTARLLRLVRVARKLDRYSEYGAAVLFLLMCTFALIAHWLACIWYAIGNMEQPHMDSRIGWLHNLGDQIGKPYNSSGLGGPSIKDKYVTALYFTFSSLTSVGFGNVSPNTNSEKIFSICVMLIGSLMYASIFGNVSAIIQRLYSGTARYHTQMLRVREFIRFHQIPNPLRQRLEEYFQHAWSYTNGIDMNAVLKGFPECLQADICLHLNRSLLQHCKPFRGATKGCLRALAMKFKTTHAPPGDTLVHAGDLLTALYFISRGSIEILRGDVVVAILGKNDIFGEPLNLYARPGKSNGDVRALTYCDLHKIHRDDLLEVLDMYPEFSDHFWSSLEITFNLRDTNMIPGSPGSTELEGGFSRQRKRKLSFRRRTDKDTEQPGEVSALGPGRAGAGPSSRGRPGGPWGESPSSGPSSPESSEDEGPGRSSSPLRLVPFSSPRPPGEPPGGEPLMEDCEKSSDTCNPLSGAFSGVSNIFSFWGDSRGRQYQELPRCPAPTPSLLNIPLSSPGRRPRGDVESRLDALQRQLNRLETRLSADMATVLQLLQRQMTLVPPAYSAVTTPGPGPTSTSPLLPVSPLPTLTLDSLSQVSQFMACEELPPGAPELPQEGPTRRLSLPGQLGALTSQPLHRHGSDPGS
Cytochrome P450 2D6, sequence (P10635 whole entry): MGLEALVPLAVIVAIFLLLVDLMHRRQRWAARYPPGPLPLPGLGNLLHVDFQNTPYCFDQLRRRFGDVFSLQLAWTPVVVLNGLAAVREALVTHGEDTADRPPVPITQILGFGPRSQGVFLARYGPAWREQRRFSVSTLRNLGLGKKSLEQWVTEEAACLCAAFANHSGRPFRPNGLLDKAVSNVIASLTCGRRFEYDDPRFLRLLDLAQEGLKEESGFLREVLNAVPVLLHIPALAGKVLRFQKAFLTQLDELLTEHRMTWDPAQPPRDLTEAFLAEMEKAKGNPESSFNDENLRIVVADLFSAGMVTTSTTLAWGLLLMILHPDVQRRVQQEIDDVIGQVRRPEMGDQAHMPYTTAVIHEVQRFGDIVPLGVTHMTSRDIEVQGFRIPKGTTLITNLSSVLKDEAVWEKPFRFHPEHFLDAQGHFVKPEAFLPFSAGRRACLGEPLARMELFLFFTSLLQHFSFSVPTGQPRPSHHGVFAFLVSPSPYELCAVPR

Structure (SMILES): CC(C)(O)C(=O)N[C@@H]1CC[C@@]2(S(=O)(=O)c3ccc(F)cc3)c3ccc(C(F)(C(F)(F)F)C(F)(F)F)cc3CC[C@@H]12
- Stabilty [1]: 100%
- Stabilty [2]: 92%
- Stabilty [3]: 100%
- half-life [4]: 2 h
- half-life [5]: 2 h
- half-life [6]: 2 h
- half-life [7]: 2 h
- EC50 [8]: > 10 µM
- IC50 [9]: 19 µM
- fraction unbound [10]: 0.005
- fraction unbound [11]: 0.006
- IC50 (Cytochrome P450 2D6): 20 µM
- IC50 (Cytochrome P450 3A4): 11 µM
- IC50 (Cytochrome P450 2C19): 19 µM
- clearance [12]: 3.7 mL/min/kg
- Cmax [13]: 2200 nM
- AUC(0-t) at 24 h [14]: 17 µM·h
- bioavailability [15]: 65%
- clearance [16]: 0.8 mL/min/kg
- clearance [17]: 2.7 mL/min/kg
- Cmax [18]: 1100 nM
- bioavailability [19]: 75%
- inhibition in vivo at 5 mg/kg (Mus musculus [20]): 13.7%
- Activity (Mus musculus [21]): 76.7%
- Activity (Mus musculus [22]): 91.5%
- Activity (Mus musculus [23]): 89.7%
- Activity (Mus musculus [24]): 97.9%
- inhibition in vivo at 6 mg/kg (Mus musculus [25]): 43.4%
- inhibition in vivo at 15 mg/kg (Mus musculus [26]): 66.8%
- Activity (Mus musculus [27]): 66.8%
- Activity (Mus musculus [28]): 2.7%
- Activity (Mus musculus [29]): 71.6%
